Experimental data from ChEMBL document CHEMBL4613280, “Development of Pyrazolo[3,4-d]pyrimidine Kinase Inhibitors as Potential Clinical Candidates for Glioblastoma Multiforme” (ACS Med Chem Lett, 2020).
pIC50: −log10 of the molar value. The source made the active and inactive calls. The calls are words filed in the database; no cut-off is given here.

Key:
[1] = organism: Homo sapiens; experiment: Cytotoxicity against human GCE28 cells assessed as reduction in cell viability at 5 ug/ml measured after 48 hrs using Tween 80-formulated compound by Prestoblue assay; format: functional, cell-based
In short: (§1)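 Inhibitor either dissolved in DMSO, inkjet-printed into polymer, or suspended in PBS, then diluted in DMEM. Polymer-alone and untreated controls included. Viability read by PrestoBlue after 48 h, mean ± SD.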

[2] = organism: Homo sapiens; experiment: Cytotoxicity against human GCE28 cells assessed as reduction in cell viability at 5 ug/ml measured after 48 hrs using PVPVA-formulated compound by Prestoblue assay; format: functional, cell-based; in short: as §1
[3] = organism: Homo sapiens; experiment: Induction of necrosis in human GIN28 cells assessed as induction of nuclear membrane permeability at 12.5 uM measured after 48 hrs by Hoechst 33342/propidium iodide staining based fluorescence microscopy analysis; format: functional, cell-based
In short: (§2)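 Cells dosed 48 h with 12.5 μM inhibitor, with 70% ethanol or DMEM (negative) as controls. Nuclei then double-stained with Hoechst 33342 and propidium iodide and examined by fluorescence microscopy.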

[4] = organism: Homo sapiens; experiment: Cytotoxicity against human GCE28 cells assessed as reduction in cell viability at 5 ug/ml measured after 48 hrs using compound dissolved in DMSO by Prestoblue assay; format: functional, cell-based; in short: as §1
[5] = Additive cytotoxicity against human GIN28 cells assessed as combination index measured after 48 hrs in presence of 2-[[4-(2-phenylethylamino)-1-[styryl]pyrazolo[3,4-d]pyrimidin-6-yl]amino]ethanol by Chou-Talalay assay; format: functional
In short: (§3)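 Each drug pair dosed at a 1:1 molar ratio on the GBM lines and incubated 48 h. CI computed from three independent IC50 experiments (n = 3), reported as mean ± SD.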

[6] = Cytotoxicity against human GIN28 cells derived from invasive region of GBM patient assessed as reduction in cell viability measured after 48 hrs by Prestoblue assay; format: functional, cell-based
In short: (§4)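 Compounds diluted in DMEM containing 10% FBS and applied for 48 h. Viability read by PrestoBlue. IC50 calculated from three independent experiments, mean ± SE. Two-way ANOVA with Dunnett's multiple comparisons test.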

[7] = Synergistic cytotoxicity against human GIN28 cells assessed as combination index measured after 48 hrs in presence of 3-(4-chlorophenyl)-1-(2-chloro-2-phenylethyl)pyrazolo[3,4-d]pyrimidin-4-amine by Chou-Talalay assay; format: functional; in short: as §3
[8] = organism: Homo sapiens; experiment: Induction of necrosis in human GIN8 cells assessed as induction of nuclear membrane permeability at 12.5 uM measured after 48 hrs by Hoechst 33342/propidium iodide staining based fluorescence microscopy analysis; format: functional, cell-based; in short: as §2
[9] = Cytotoxicity against human GIN8 cells derived from invasive region of GBM patient assessed as reduction in cell viability measured after 48 hrs by Prestoblue assay; format: functional, cell-based; in short: as §4
[10] = organism: Homo sapiens; experiment: Induction of apoptotic death in human GCE28 cells assessed as nuclear fragmentation at 12.5 uM measured after 48 hrs by Hoechst 33342/propidium iodide staining based fluorescence microscopy analysis; format: functional, cell-based; in short: as §2
[11] = organism: Homo sapiens; experiment: Induction of apoptosis in human GIN8 cells assessed as increase in caspase 3/7 activation at 12.5 uM measured after 48 hrs by CellEvent caspase 3/7 probe based fluorescence analysis; format: functional, cell-based
In short: (§5)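 Cells exposed 48 h to compounds diluted in 10% FBS DMEM. Activated caspase-3/7 detected with the CellEvent probe. Staurosporine 10.0 μM served as reference inducer. Mean ± SEM (n = 3). Two-way ANOVA with Dunnett's test.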

[12] = organism: Homo sapiens; experiment: Cytotoxicity against human GIN8 cells assessed as reduction in cell viability at 5 ug/ml measured after 48 hrs using Pluronic-F68-formulated compound by Prestoblue assay; format: functional, cell-based; in short: as §1
[13] = organism: Homo sapiens; experiment: Cytotoxicity against human GIN28 cells assessed as reduction in cell viability at 5 ug/ml measured after 48 hrs using compound dissolved in DMSO by Prestoblue assay; format: functional, cell-based; in short: as §1
[14] = organism: Homo sapiens; experiment: Cytotoxicity against human GCE28 cells assessed as reduction in cell viability at 5 ug/ml measured after 48 hrs using Pluronic-F68-formulated compound by Prestoblue assay; format: functional, cell-based; in short: as §1
[15] = organism: Homo sapiens; experiment: Cytotoxicity against human GIN28 cells assessed as cell viability at 5 ug/ml measured after 48 hrs using compound suspended in PBS by Prestoblue assay; format: functional, cell-based; in short: as §1
[16] = organism: Homo sapiens; experiment: Cytotoxicity against human GIN28 cells assessed as reduction in cell viability at 5 ug/ml measured after 48 hrs using Tween 80-formulated compound by Prestoblue assay; format: functional, cell-based; in short: as §1
[17] = organism: Homo sapiens; experiment: Cytotoxicity against human GIN28 cells assessed as reduction in cell viability at 5 ug/ml measured after 48 hrs using PVPVA-formulated compound by Prestoblue assay; format: functional, cell-based; in short: as §1
[18] = Apparent water solubility of the compound in PBS formulated with 900 ug/ml polymer Tween 80 at 100 ug/ml by UV-Visible spectral analysis; format: physicochemical; settings: buffer
[19] = organism: Homo sapiens; experiment: Induction of apoptotic death in human GIN8 cells assessed as presence of apoptotic bodies at 12.5 uM measured after 48 hrs by Hoechst 33342/propidium iodide staining based fluorescence microscopy analysis; format: functional, cell-based; in short: as §2
[20] = organism: Homo sapiens; experiment: Induction of apoptotic death in human GIN8 cells assessed as […] at 12.5 uM measured after 48 hrs by Hoechst 33342/propidium iodide staining based fluorescence microscopy analysis; format: functional, cell-based; in short: as §2
[21] = Additive cytotoxicity against human GIN8 cells assessed as combination index measured after 48 hrs in presence of 2-[[4-(2-phenylethylamino)-1-[styryl]pyrazolo[3,4-d]pyrimidin-6-yl]amino]ethanol by Chou-Talalay assay; format: functional; in short: as §3
[22] = Synergistic cytotoxicity against human GCE28 cells assessed as combination index measured after 48 hrs in presence of 3-(4-chlorophenyl)-1-(2-chloro-2-phenylethyl)pyrazolo[3,4-d]pyrimidin-4-amine by Chou-Talalay assay; format: functional; in short: as §3
[23] = organism: Homo sapiens; experiment: Cytotoxicity against human GIN8 cells assessed as reduction in cell viability at 5 ug/ml measured after 48 hrs using Tween 80-formulated compound by Prestoblue assay; format: functional, cell-based; in short: as §1
[24] = Apparent water solubility of the compound in PBS formulated with 900 ug/ml polymer PVPVA at 100 ug/ml by UV-Visible spectral analysis; format: physicochemical; settings: buffer
[25] = Cytotoxicity against human GCE28 cells derived from central tumor core of GBM patient assessed as reduction in cell viability measured after 48 hrs by Prestoblue assay; format: functional, cell-based; in short: as §4
[26] = organism: Homo sapiens; experiment: Cytotoxicity against human GIN8 cells assessed as cell viability at 5 ug/ml measured after 48 hrs using compound suspended in PBS by Prestoblue assay; format: functional, cell-based; in short: as §1
[27] = Synergistic cytotoxicity against human GIN8 cells assessed as combination index measured after 48 hrs in presence of 3-(4-chlorophenyl)-1-(2-chloro-2-phenylethyl)pyrazolo[3,4-d]pyrimidin-4-amine by Chou-Talalay assay; format: functional
In short: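 Two kinase inhibitors were combined at a 1:1 molar ratio, diluted in DMEM with 10% FBS, and incubated with the GBM cells for 48 h. Viability was read by PrestoBlue. Combination index values were calculated from three independent IC50 experiments (n = 3) and are reported as mean ± SD.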

[28] = organism: Homo sapiens; experiment: Induction of apoptotic death in human GIN28 cells assessed as […] at 12.5 uM measured after 48 hrs by Hoechst 33342/propidium iodide staining based fluorescence microscopy analysis; format: functional, cell-based; in short: as §2
[29] = organism: Homo sapiens; experiment: Induction of apoptosis in human GIN28 cells assessed as increase in caspase 3/7 activation at 12.5 uM measured after 48 hrs by CellEvent caspase 3/7 probe based fluorescence analysis; format: functional, cell-based; in short: as §5
[30] = organism: Homo sapiens; experiment: Induction of apoptosis in human GCE28 cells assessed as increase in caspase 3/7 activation at 12.5 uM measured after 48 hrs by CellEvent caspase 3/7 probe based fluorescence analysis; format: functional, cell-based; in short: as §5
[31] = organism: Homo sapiens; experiment: Induction of apoptotic death in human GIN28 cells assessed as presence of apoptotic bodies at 12.5 uM measured after 48 hrs by Hoechst 33342/propidium iodide staining based fluorescence microscopy analysis; format: functional, cell-based; in short: as §2
[32] = organism: Homo sapiens; experiment: Induction of apoptotic death in human GCE28 cells assessed as […] at 12.5 uM measured after 48 hrs by Hoechst 33342/propidium iodide staining based fluorescence microscopy analysis; format: functional, cell-based; in short: as §2
[33] = organism: Homo sapiens; experiment: Induction of necrosis in human GCE28 cells assessed as induction of nuclear membrane permeability at 12.5 uM measured after 48 hrs by Hoechst 33342/propidium iodide staining based fluorescence microscopy analysis; format: functional, cell-based; in short: as §2
[34] = organism: Homo sapiens; experiment: Cytotoxicity against human GCE28 cells assessed as cell viability at 5 ug/ml measured after 48 hrs using compound suspended in PBS by Prestoblue assay; format: functional, cell-based; in short: as §1
[35] = Additive cytotoxicity against human GCE28 cells assessed as combination index measured after 48 hrs in presence of 2-[[4-(2-phenylethylamino)-1-[styryl]pyrazolo[3,4-d]pyrimidin-6-yl]amino]ethanol by Chou-Talalay assay; format: functional; in short: as §3
[36] = organism: Homo sapiens; experiment: Cytotoxicity against human GIN8 cells assessed as reduction in cell viability at 5 ug/ml measured after 48 hrs using PVPVA-formulated compound by Prestoblue assay; format: functional, cell-based; in short: as §1
[37] = organism: Homo sapiens; experiment: Cytotoxicity against human GIN28 cells assessed as reduction in cell viability at 5 ug/ml measured after 48 hrs using Pluronic-F68-formulated compound by Prestoblue assay; format: functional, cell-based; in short: as §1
[38] = organism: Homo sapiens; experiment: Induction of apoptotic death in human GCE28 cells assessed as presence of apoptotic bodies at 12.5 uM measured after 48 hrs by Hoechst 33342/propidium iodide staining based fluorescence microscopy analysis; format: functional, cell-based; in short: as §2
[39] = organism: Homo sapiens; experiment: Induction of apoptotic death in human GIN28 cells assessed as nuclear fragmentation at 12.5 uM measured after 48 hrs by Hoechst 33342/propidium iodide staining based fluorescence microscopy analysis; format: functional, cell-based; in short: as §2
[40] = Apparent water solubility of the compound in PBS formulated with 900 ug/ml of polymer Pluronic F-68 at 100 ug/ml by UV-Visible spectral analysis; format: physicochemical; settings: buffer
[41] = organism: Homo sapiens; experiment: Induction of apoptotic death in human GIN8 cells assessed as nuclear fragmentation at 12.5 uM measured after 48 hrs by Hoechst 33342/propidium iodide staining based fluorescence microscopy analysis; format: functional, cell-based; in short: as §2
[42] = organism: Homo sapiens; experiment: Cytotoxicity against human GIN8 cells assessed as reduction in cell viability at 5 ug/ml measured after 48 hrs using compound dissolved in DMSO by Prestoblue assay; format: functional, cell-based; in short: as §1

Question: Which Activity [1] does the source give for `ClC(Cn1ncc2c(Nc3cccc(Br)c3)nc(SCCN3CCOCC3)nc21)c1ccccc1` (configuration not stated) here?
Answer: Active

Question: What about the Activity [2] of the same compound?
Answer: Active

Question: What about the Activity [3] of the same compound?
Answer: inactive

Question: And the Activity [4]?
Answer: Active

Question: What about the CI [5] of the same compound?
Answer: 0.9

Question: What about the pIC50 [6] of the same compound?
Answer: 5.11

Question: And the CI [7]?
Answer: 0.76

Question: And the Activity [8]?
Answer: inactive

Question: What about the pIC50 [9] of the same compound?
Answer: 4.95

Question: What about the Activity [10] of the same compound?
Answer: Active

Question: What about the Activity [11] of the same compound?
Answer: Active

Question: And the Activity [12]?
Answer: Active

Question: And the Activity [13]?
Answer: Active

Question: And the Activity [14]?
Answer: Active

Question: What about the Activity [15] of the same compound?
Answer: inactive

Question: And the Activity [16]?
Answer: Active

Question: What about the Activity [17] of the same compound?
Answer: Active

Question: What about the solubility [18] of the same compound?
Answer: Soluble

Question: And the Activity [19]?
Answer: Active

Question: And the Activity [20]?
Answer: Active

Question: And the CI [21]?
Answer: 0.99

Question: What about the CI [22] of the same compound?
Answer: 0.88

Question: What about the Activity [23] of the same compound?
Answer: Active

Question: What about the solubility [24] of the same compound?
Answer: Soluble

Question: And the pIC50 [25]?
Answer: 5.14

Question: And the Activity [26]?
Answer: inactive

Question: What about the CI [27] of the same compound?
Answer: 0.53

Question: What about the Activity [28] of the same compound?
Answer: Active

Question: What about the Activity [29] of the same compound?
Answer: Active

Question: What about the Activity [30] of the same compound?
Answer: Active

Question: What about the Activity [31] of the same compound?
Answer: Active

Question: And the Activity [32]?
Answer: Active

Question: And the Activity [33]?
Answer: inactive

Question: What about the Activity [34] of the same compound?
Answer: inactive

Question: And the CI [35]?
Answer: 0.97

Question: What about the Activity [36] of the same compound?
Answer: Active

Question: And the Activity [37]?
Answer: Active

Question: What about the Activity [38] of the same compound?
Answer: Active

Question: And the Activity [39]?
Answer: Active

Question: And the solubility [40]?
Answer: Soluble

Question: What about the Activity [41] of the same compound?
Answer: Active

Question: And the Activity [42]?
Answer: Active
